Test results published in ChEMBL document CHEMBL1154616, “Synthesis and antitumor activity studies of some new fused 1,2,4-triazole derivatives carrying 2,4-dichloro-5-fluorophenyl moiety” (Eur J Med Chem, 2009).

Tests used:
T47D = assay: Anticancer activity against human T47D cells after 48 hrs by sulforhodamine B assay; format: functional
Summary of the method: (§1)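 Cells from the 60-line full panel are preincubated on microtiter plates, then treated across a five-log dose range for 48 h. Growth is read with the protein-binding dye sulforhodamine B. GI50 is the concentration giving 50% growth inhibition relative to untreated control cells.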

MCF7 [1] = assay: Anticancer activity against human MCF7 cells after 48 hrs by sulforhodamine B assay; format: functional; conditions: MCF7, 48 h
Summary of the method: (§2)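 Full 60-cell-line panel, compounds tested over a five-log dose range. Cells are preincubated on microtiter plates, the agent is added, and cultures run 48 h. The end point is sulphorhodamine B protein staining. GI50 is taken as the concentration giving 50% growth inhibition relative to untreated control cells.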

OVCAR-4 = assay: Anticancer activity against human OVCAR4 cells after 48 hrs by sulforhodamine B assay; format: functional; conditions: OVCAR-4, 48 h; summary of the method: as §2
U-251 = assay: Anticancer activity against human U251 cells after 48 hrs by sulforhodamine B assay; format: functional; conditions: U-251, 48 h; summary of the method: as §1
SK-OV-3 = assay: Anticancer activity against human SKOV3 cells after 48 hrs by sulforhodamine B assay; format: functional; conditions: SK-OV-3, 48 h; summary of the method: as §2
K562 = assay: Anticancer activity against human K562 cells after 48 hrs by sulforhodamine B assay; format: functional; conditions: K562, 48 h; summary of the method: as §2
NCI-H460 [2] = assay: Anticancer activity against human NCI-H460 cells assessed as cell growth at 100 uM after 48 hrs by sulforhodamine B assay relative to control; format: functional; conditions: NCI-H460, 48 h, read-out: Activity
Summary of the method: (§3)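 Three-cell-line prescreen (NCI-H460 lung, MCF7 breast, SF 268 CNS), each preincubated on microtiter plates. The agent is added at a single concentration and cultures are incubated 48 h. Growth is read by sulphorhodamine B protein staining and reported as percent growth of treated versus untreated control cells; negative values indicate cell kill.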

OVCAR-8 = assay: Anticancer activity against human OVCAR8 cells after 48 hrs by sulforhodamine B assay; format: functional; conditions: OVCAR-8, 48 h; summary of the method: as §2
786-0 = assay: Anticancer activity against human 786-0 cells after 48 hrs by sulforhodamine B assay; format: functional; conditions: 786-0, 48 h; summary of the method: as §2
BT-549 = assay: Anticancer activity against human BT549 cells after 48 hrs by sulforhodamine B assay; format: functional; conditions: BT-549, 48 h; summary of the method: as §2
SW-620 = assay: Anticancer activity against human SW620 cells after 48 hrs by sulforhodamine B assay; format: functional; conditions: SW-620, 48 h; summary of the method: as §1
UO-31 = assay: Anticancer activity against human UO31 cells after 48 hrs by sulforhodamine B assay; format: functional; conditions: UO-31, 48 h; summary of the method: as §1
ACHN = assay: Anticancer activity against human ACHN cells after 48 hrs by sulforhodamine B assay; format: functional; summary of the method: as §2
UACC-62 = assay: Anticancer activity against human UACC62 cells after 48 hrs by sulforhodamine B assay; format: functional; conditions: UACC-62, 48 h; summary of the method: as §1
RXF 393 = assay: Anticancer activity against human RXF393 cells after 48 hrs by sulforhodamine B assay; format: functional; conditions: RXF 393, 48 h; summary of the method: as §2
MOLT-4 = assay: Anticancer activity against human MOLT4 cells after 48 hrs by sulforhodamine B assay; format: functional; conditions: MOLT-4, 48 h; summary of the method: as §2
TK-10 = assay: Anticancer activity against human TK10 cells after 48 hrs by sulforhodamine B assay; format: functional; conditions: TK-10, 48 h; summary of the method: as §1
NCI-H23 = assay: Anticancer activity against human NCI-H23 cells after 48 hrs by sulforhodamine B assay; format: functional; conditions: NCI-H23, 48 h; summary of the method: as §2
OVCAR-3 = assay: Anticancer activity against human OVCAR-3 cells after 48 hrs by sulforhodamine B assay; format: functional; conditions: OVCAR-3, 48 h; summary of the method: as §2
HCC 2998 = assay: Anticancer activity against human HCC2998 cells after 48 hrs by sulforhodamine B assay; format: functional; conditions: HCC 2998, 48 h; summary of the method: as §2
UACC-257 = assay: Anticancer activity against human UACC257 cells after 48 hrs by sulforhodamine B assay; format: functional; conditions: UACC-257, 48 h; summary of the method: as §1
EKVX = assay: Anticancer activity against human EKVX cells after 48 hrs by sulforhodamine B assay; format: functional; summary of the method: as §2
SF-268 [3] = assay: Anticancer activity against human SF268 cells after 48 hrs by sulforhodamine B assay; format: functional; conditions: SF-268, 48 h; summary of the method: as §2
COLO 205 = assay: Anticancer activity against human COLO205 cells after 48 hrs by sulforhodamine B assay; format: functional; conditions: COLO 205, 48 h; summary of the method: as §2
OVCAR-5 = assay: Anticancer activity against human OVCAR5 cells after 48 hrs by sulforhodamine B assay; format: functional; conditions: OVCAR-5, 48 h; summary of the method: as §2
MCF7 [4] = assay: Anticancer activity against human MCF7 cells assessed as cell growth at 100 uM after 48 hrs by sulforhodamine B assay relative to control; format: functional; conditions: MCF7, 48 h, read-out: Activity; summary of the method: as §3
NCI-H522 = assay: Anticancer activity against human NCI-H522 cells after 48 hrs by sulforhodamine B assay; format: functional; conditions: NCI-H522, 48 h; summary of the method: as §2
A549 = assay: Anticancer activity against human A549 cells after 48 hrs by sulforhodamine B assay; format: functional; conditions: A549, 48 h; summary of the method: as §2
LOX IMVI = assay: Anticancer activity against human LOXIMVI cells after 48 hrs by sulforhodamine B assay; format: functional; summary of the method: as §2
SK-MEL-28 = assay: Anticancer activity against human SK-MEL-28 cells after 48 hrs by sulforhodamine B assay; format: functional; conditions: SK-MEL-28, 48 h; summary of the method: as §2
M14 = assay: Anticancer activity against human M14 cells after 48 hrs by sulforhodamine B assay; format: functional; conditions: M14, 48 h; summary of the method: as §2
PC-3 = assay: Anticancer activity against human PC3 cells after 48 hrs by sulforhodamine B assay; format: functional; conditions: PC-3, 48 h; summary of the method: as §2
A498 = assay: Anticancer activity against human A498 cells after 48 hrs by sulforhodamine B assay; format: functional; conditions: A498, 48 h; summary of the method: as §2
SNB-19 = assay: Anticancer activity against human SNB19 cells after 48 hrs by sulforhodamine B assay; format: functional; conditions: SNB-19, 48 h; summary of the method: as §2
NCI-H226 = assay: Anticancer activity against human NCI-H226 cells after 48 hrs by sulforhodamine B assay; format: functional; conditions: NCI-H226, 48 h; summary of the method: as §2
SF-268 [5] = assay: Anticancer activity against human SF268 cells assessed as cell growth at 100 uM after 48 hrs by sulforhodamine B assay relative to control; format: functional; conditions: SF-268, 48 h, read-out: Activity; summary of the method: as §3
HCT-116 = assay: Anticancer activity against human HCT116 cells after 48 hrs by sulforhodamine B assay; format: functional; conditions: HCT-116, 48 h; summary of the method: as §2
Malme-3M = assay: Anticancer activity against human MALME-3M cells after 48 hrs by sulforhodamine B assay; format: functional; summary of the method: as §2
NCI-H322M = assay: Anticancer activity against human NCI-H322M cells after 48 hrs by sulforhodamine B assay; format: functional; summary of the method: as §2
HOP-92 = assay: Anticancer activity against human HOP92 cells after 48 hrs by sulforhodamine B assay; format: functional; conditions: HOP-92, 48 h; summary of the method: as §2
MDA-MB-435 = assay: Anticancer activity against human MDA-MB-435 cells after 48 hrs by sulforhodamine B assay; format: functional; conditions: MDA-MB-435, 48 h; summary of the method: as §2
MDA-MB-231 = assay: Anticancer activity against human MDA-MB-231 cells after 48 hrs by sulforhodamine B assay; format: functional; conditions: MDA-MB-231, 48 h; summary of the method: as §2
HOP-62 = assay: Anticancer activity against human HOP62 cells after 48 hrs by sulforhodamine B assay; format: functional; conditions: HOP-62, 48 h; summary of the method: as §2
DU-145 = assay: Anticancer activity against human DU145 cells after 48 hrs by sulforhodamine B assay; format: functional; conditions: DU-145, 48 h; summary of the method: as §2
SN12C = assay: Anticancer activity against human SN12C cells after 48 hrs by sulforhodamine B assay; format: functional; summary of the method: as §2
NCI/ADR-RES = assay: Anticancer activity against human NCI/ADR-RES cells after 48 hrs by sulforhodamine B assay; format: functional; summary of the method: as §2
HT-29 = assay: Anticancer activity against human HT-29 cells after 48 hrs by sulforhodamine B assay; format: functional; conditions: HT-29, 48 h; summary of the method: as §2
IGROV-1 = assay: Anticancer activity against human IGROV1 cells after 48 hrs by sulforhodamine B assay; format: functional; conditions: IGROV-1, 48 h; summary of the method: as §2
CAKI-1 = assay: Anticancer activity against human Caki1 cells after 48 hrs by sulforhodamine B assay; format: functional; conditions: CAKI-1, 48 h; summary of the method: as §2
SF-295 = assay: Anticancer activity against human SF295 cells after 48 hrs by sulforhodamine B assay; format: functional; conditions: SF-295, 48 h; summary of the method: as §2
SNB-75 = assay: Anticancer activity against human SNB75 cells after 48 hrs by sulforhodamine B assay; format: functional; conditions: SNB-75, 48 h; summary of the method: as §1
KM12 = assay: Anticancer activity against human KM12 cells after 48 hrs by sulforhodamine B assay; format: functional; conditions: KM12, 48 h; summary of the method: as §2
NCI-H460 [6] = assay: Anticancer activity against human NCI-H460 cells after 48 hrs by sulforhodamine B assay; format: functional; conditions: NCI-H460, 48 h; summary of the method: as §2
[7] = Acute toxicity in orally dosed Swiss albino mouse after 24 hrs; format: organism-based; conditions: in vivo, po
Summary of the method: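 Male Swiss albino mice (Mus musculus); median lethal dose (LD50) determined after oral dosing, read at 24 h.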

HCT-15 = assay: Anticancer activity against human HCT15 cells after 48 hrs by sulforhodamine B assay; format: functional; conditions: HCT-15, 48 h; summary of the method: as §2

## Fc1cc(-c2nnc3n2N=C(c2ccc(Cl)cc2)CS3)c(Cl)cc1Cl
T47D
  GI50: 3.9 µM
MCF7 [1]
  GI50: 6.24 µM
OVCAR-4
  GI50: 5.35 µM
U-251
  GI50: 10.6 µM
SK-OV-3
  GI50: 25.4 µM
K562
  GI50: 1.69 µM
NCI-H460 [2]
  growth at 100 µM: 3%
OVCAR-8
  GI50: 14.8 µM
786-0
  GI50: 2.08 µM
BT-549
  GI50: 3.27 µM
SW-620
  GI50: 1.91 µM
UO-31
  GI50: 1.89 µM
ACHN
  GI50: 4.82 µM
UACC-62
  GI50: 3.63 µM
RXF 393
  GI50: 11.4 µM
MOLT-4
  GI50: 1.06 µM
TK-10
  GI50: 3.11 µM
NCI-H23
  GI50: 13.8 µM
OVCAR-3
  GI50: 15.1 µM
HCC 2998
  GI50: 13.6 µM
UACC-257
  GI50: 15.7 µM
EKVX
  GI50: 27.4 µM
SF-268 [3]
  GI50: 13.2 µM
COLO 205
  GI50: 7.09 µM
OVCAR-5
  GI50: 10.6 µM
MCF7 [4]
  growth at 100 µM: 3%
NCI-H522
  GI50: 1.8 µM
A549
  GI50: 18.3 µM
LOX IMVI
  GI50: 1.69 µM
SK-MEL-28
  GI50: 6.41 µM
M14
  GI50: 4.87 µM
PC-3
  GI50: 18.7 µM
A498
  GI50: 21 µM
SNB-19
  GI50: 19.5 µM
NCI-H226
  GI50: 18.1 µM
SF-268 [5]
  growth at 100 µM: 3%
HCT-116
  GI50: 2.36 µM
Malme-3M
  GI50: 2.37 µM
NCI-H322M
  GI50: 16.2 µM
HOP-92
  GI50: 16.4 µM
MDA-MB-435
  GI50: 4.55 µM
MDA-MB-231
  GI50: 10.8 µM
HOP-62
  GI50: 20.1 µM
DU-145
  GI50: 3.41 µM
SN12C
  GI50: 3.6 µM
NCI/ADR-RES
  GI50: 3.12 µM
HT-29
  GI50: 4.6 µM
IGROV-1
  GI50: 3.39 µM
CAKI-1
  GI50: 4.21 µM
SF-295
  GI50: 15.7 µM
SNB-75
  GI50: 3.37 µM
KM12
  GI50: 8.08 µM
NCI-H460 [6]
  GI50: 19.1 µM
[7]
  LD50 at 24 h: 227 mg/kg
HCT-15
  GI50: 1.86 µM
